Results pooled from the literature.
PIP5K1C: Phosphatidylinositol 4-phosphate 5-kinase type-1 gamma (PIP5K1C, Homo sapiens, UniProt O60331)
MMP7: Matrilysin (MMP7, Homo sapiens, UniProt P09237)

Compound	target	assay	test system	setting	measurement	value
COc1ncccc1-c1cnn2ccc(N3CCN(C(=O)OC(C)C)CC3)nc12	Serine/threonine-protein kinase/endoribonuclease IRE1 (ERN1, Homo sapiens, UniProt O75460)	binding, competition with immobilised ligand		1 µM	remaining binding	67%
Nc1ncc(-c2nc(N3CCOCC3)nc(N3CCOCC3)n2)c(C(F)F)n1	PIP5K1C	binding, competition with immobilised ligand		10 µM	remaining binding	100%
C#Cc1n[nH]c2c(-c3cn(C(C)c4ccccn4)c(=O)[nH]c3=O)cc(F)cc12 (centres unmarked)	Mitogen-activated protein kinase kinase kinase kinase 3 (MAP4K3, Homo sapiens, UniProt Q8IVH8)	enzyme activity, inhibitor		1 µM	inhibition	9.1%
Cc1ccc(-c2cnnc(N3CCC(c4cccc(Cl)c4)C3)n2)o1 (centres unmarked)	Inorganic pyrophosphatase (Mycobacterium tuberculosis, UniProt P9WI55)	enzyme activity, inhibitor		100 µM	inhibition	45%
CNC(=O)[C@H](Cc1ccccc1)NC(=O)[C@H](CC(C)C)[C@H](CSc1cccs1)C(=O)NO	MMP7	enzyme activity, inhibitor		1 nM	inhibition	31%
CCN1CCN(Cc2ccc(NC(=O)c3ccc(C)c(Oc4ccnc5[nH]ccc45)c3)cc2C(F)(F)F)CC1	Serine/threonine-protein kinase 32C (STK32C, Homo sapiens, UniProt Q86UX6)	target engagement in cells, inhibitor, chemoproteomics	Huh-7	1 µM	inhibition	-13.4%
Cc1nn(C)cc1-c1nc2c(N3CCN(Cc4ccc(Cl)cc4)CC3)c(Cl)cnc2[nH]1	PIP5K1C	binding, competition with immobilised ligand		1 µM	remaining binding	84%
CN(C)C(=O)COC(=O)Cc1ccc(OC(=O)c2ccc(NC(=N)N)cc2)cc1	MMP7	enzyme activity, inhibitor		10 µM	inhibition	2%
